# Results from ChEMBL document CHEMBL4229460, “Design and biological evaluation of novel hybrids of 1, 5-diarylpyrazole and Chrysin for selective COX-2 inhibition” (Bioorg Med Chem, 2018).
# Experiments:
# HEK-293T = assay: Cytotoxicity against human 293T cells after 48 hrs by MTT assay; format: cell-based
# HeLa [1] = assay: Cell cycle arrest in human HeLa cells assessed as accumulation at S phase at 5 uM after 24 hrs by propidium iodide staining based flow cytometry (reference value: 18.16%); format: functional
# HeLa [2] = assay: Cell cycle arrest in human HeLa cells assessed as accumulation at G2/M phase at 10 uM after 24 hrs by propidium iodide staining based flow cytometry (reference value: 21.45%); format: functional
# A549 = assay: Antiproliferative activity against human A549 cells after 48 hrs by MTT assay; format: functional, cell-based; settings: A549, 48 h
# How it was run: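 Cells kept in DMEM with 10% FBS, penicillin/streptomycin, 37 °C, 5% CO₂. Seeded at 5 × 10⁴ cells/well and allowed to adhere 12 h. Exposed to 0, 0.1, 1, 10 and 100 μM (final) for 48 h. Viability read by MTT reduction at OD 570 nm with 630 nm reference. IC50 reported as mean ± SD of three independent experiments.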
# HeLa [3] = assay: Disruption of mitochondrial membrane potential in human HeLa cells assessed as collapse of the mitochondrial membrane potential at 2.5 uM after 12 hrs by JC1 staining based flow cytometry (reference value: 0.768%); format: functional
# HeLa [4] = assay: Induction of apoptosis in human HeLa cells assessed as necrotic cells at 5 uM after 48 hrs by Annexin-V-FITC/propidium iodide staining based flow cytometry (reference value: 1.12%); format: functional
# How it was run: (§1)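 HeLa cells in DMEM with 10% FBS, penicillin/streptomycin, 37 °C, 5% CO₂; seeded 2 × 10⁵ cells/well in six-well plates, treated at 0, 1.25, 2.5, 5 and 10 μM for 24 h, or at 5 μM for 12, 24, 36 or 48 h. Cells trypsinized, washed in ice-cold PBS, stained in binding buffer with Annexin V-FITC and PI for 10 min in the dark, then analyzed by flow cytometry.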
# HeLa [5] = assay: Induction of apoptosis in human HeLa cells assessed as necrotic cells at 5 uM after 36 hrs by Annexin-V-FITC/propidium iodide staining based flow cytometry (reference value: 1.12%); format: functional; how it was run: as §1
# HeLa [6] = assay: Induction of apoptosis in human HeLa cells assessed as late apoptotic cells at 5 uM after 24 hrs by Annexin-V-FITC/propidium iodide staining based flow cytometry (reference value: 1.72 to 2.57%); format: functional
# How it was run: (§2)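 HeLa seeded at 2 × 10⁵ cells/well. Dose series was 0, 1.25, 2.5, 5 and 10 μM for 24 h; time course was 5 μM for 12, 24, 36 or 48 h. Trypsinized and washed in ice-cold PBS, then stained in binding buffer with Annexin V-FITC and PI for 10 min in the dark. Flow cytometry scored early (Annexin⁺/PI⁻) and late (Annexin⁺/PI⁺) apoptotic cells.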
# HeLa [7] = assay: Disruption of mitochondrial membrane potential in human HeLa cells assessed as intact mitochondrial membrane at 5 uM after 12 hrs by JC1 staining based flow cytometry (reference value: 99.2%); format: functional
# HeLa [8] = assay: Cell cycle arrest in human HeLa cells assessed as accumulation at S phase at 1.25 uM after 24 hrs by propidium iodide staining based flow cytometry (reference value: 18.16%); format: functional
# HeLa [9] = assay: Induction of apoptosis in human HeLa cells assessed as necrotic cells at 1.25 uM after 24 hrs by Annexin-V-FITC/propidium iodide staining based flow cytometry (reference value: 0.242%); format: functional; how it was run: as §2
# HeLa [10] = assay: Induction of apoptosis in human HeLa cells assessed as early apoptotic cells at 2.5 uM after 24 hrs by Annexin-V-FITC/propidium iodide staining based flow cytometry (reference value: 2.98%); format: functional; how it was run: as §2
# HeLa [11] = assay: Induction of apoptosis in human HeLa cells assessed as early apoptotic cells at 5 uM after 24 hrs by Annexin-V-FITC/propidium iodide staining based flow cytometry (reference value: 1.24 to 2.98%); format: functional; how it was run: as §2
# HeLa [12] = assay: Induction of apoptosis in human HeLa cells assessed as early apoptotic cells at 10 uM after 24 hrs by Annexin-V-FITC/propidium iodide staining based flow cytometry (reference value: 2.98%); format: functional; how it was run: as §2
# HeLa [13] = assay: Induction of apoptosis in human HeLa cells assessed as live cells at 1.25 uM after 24 hrs by Annexin-V-FITC/propidium iodide staining based flow cytometry (reference value: 94.6%); format: functional; how it was run: as §2
# HeLa [14] = assay: Cell cycle arrest in human HeLa cells assessed as accumulation at G1 phase at 1.25 uM after 24 hrs by propidium iodide staining based flow cytometry (reference value: 55.51%); format: functional
# HeLa [15] = assay: Disruption of mitochondrial membrane potential in human HeLa cells assessed as collapse of the mitochondrial membrane potential at 10 uM after 12 hrs by JC1 staining based flow cytometry (reference value: 0.768%); format: functional
# HeLa [16] = assay: Cell cycle arrest in human HeLa cells assessed as accumulation at G2/M phase at 2.5 uM after 24 hrs by propidium iodide staining based flow cytometry (reference value: 21.45%); format: functional
# HeLa [17] = assay: Induction of apoptosis in human HeLa cells assessed as early apoptotic cells at 1.25 uM after 24 hrs by Annexin-V-FITC/propidium iodide staining based flow cytometry (reference value: 2.98%); format: functional; how it was run: as §2
# HeLa [18] = assay: Cell cycle arrest in human HeLa cells assessed as accumulation at G1 phase after 24 hrs by propidium iodide staining based flow cytometry; format: functional
# HeLa [19] = assay: Induction of apoptosis in human HeLa cells assessed as early apoptotic cells at 5 uM after 12 hrs by Annexin-V-FITC/propidium iodide staining based flow cytometry (reference value: 1.24%); format: functional; how it was run: as §2
# HeLa [20] = assay: Induction of apoptosis in human HeLa cells assessed as live cells at 5 uM after 24 hrs by Annexin-V-FITC/propidium iodide staining based flow cytometry (reference value: 94.6 to 95.1%); format: functional; how it was run: as §2
# [21] = biological target: T1, Prostaglandin G/H synthase 2 (Homo sapiens, UniProt P35354); assay: Inhibition of COX2 (unknown origin) using arachidonic acid as substrate pretreated for 10 mins followed by substrate addition and measured after 2 mins by ELISA
# T1 sequence (P35354 whole entry): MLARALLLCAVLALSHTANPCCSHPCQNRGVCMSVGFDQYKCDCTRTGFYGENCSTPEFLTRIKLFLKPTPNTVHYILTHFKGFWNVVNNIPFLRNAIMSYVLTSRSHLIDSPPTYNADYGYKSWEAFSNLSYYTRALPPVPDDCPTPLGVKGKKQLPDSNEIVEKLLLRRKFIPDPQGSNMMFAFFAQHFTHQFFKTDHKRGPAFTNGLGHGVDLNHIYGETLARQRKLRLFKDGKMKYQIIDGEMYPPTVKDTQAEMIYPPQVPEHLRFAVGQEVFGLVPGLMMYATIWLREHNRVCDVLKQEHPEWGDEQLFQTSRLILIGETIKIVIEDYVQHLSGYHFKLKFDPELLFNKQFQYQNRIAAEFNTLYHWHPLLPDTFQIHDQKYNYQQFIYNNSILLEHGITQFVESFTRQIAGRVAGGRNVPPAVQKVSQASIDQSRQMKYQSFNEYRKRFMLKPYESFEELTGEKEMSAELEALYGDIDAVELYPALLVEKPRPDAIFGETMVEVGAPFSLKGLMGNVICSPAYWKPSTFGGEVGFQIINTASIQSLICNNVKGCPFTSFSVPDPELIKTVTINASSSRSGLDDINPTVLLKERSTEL
smiles,measurement,setting,value
COc1ccc(-c2cc(COC(=O)COc3cc(O)c4c(=O)cc(-c5ccccc5)oc4c3)nn2-c2ccc(C)cc2)cc1,IC50,HEK-293T,194 µM
same,Activity,HeLa [1],15.67%
same,Activity,HeLa [2],5.24%
same,IC50,A549,6.41 µM
same,Activity,HeLa [3],5.61%
same,Activity,HeLa [4],1.43%
same,Activity,HeLa [5],2.08%
same,Activity,HeLa [6],0.9 - 7.15%
same,Activity,HeLa [7],90.5%
same,Activity,HeLa [8],17.96%
same,Activity,HeLa [9],1.18%
same,Activity,HeLa [10],16.6%
same,Activity,HeLa [11],31.6 - 34.7%
same,Activity,HeLa [12],36.8%
same,Activity,HeLa [13],83.2%
same,Activity,HeLa [14],62.63%
same,Activity,HeLa [15],13.3%
same,Activity,HeLa [16],9.58%
same,Activity,HeLa [17],12.6%
same,Activity,HeLa [18],Dose-dependent effect
same,Activity,HeLa [19],22.7%
same,Activity,HeLa [20],43.7 - 57.3%
same,IC50,[21],230 nM
